Compound activity as filed in PubChem BioAssay.
Sampled rows, rich in hits. Any-hit rate of the full collection: about 0.97%.
A3A deaminase = human APOBEC3A DNA deaminase inhibition. P31941. recombinant A3A, FAM/TAMRA ssDNA deamination fluorescence. inhibition, % at 20 µM. hit rate 0.41% among 330,000;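 active = at least 40% inhibition at 20 µM here, with at most 30% in a related deaminase screen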;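 also: plate controls were A3A with DMSO for no effect and wells lacking A3A enzyme for full effect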
Target sequence (P31941 whole entry, looked up): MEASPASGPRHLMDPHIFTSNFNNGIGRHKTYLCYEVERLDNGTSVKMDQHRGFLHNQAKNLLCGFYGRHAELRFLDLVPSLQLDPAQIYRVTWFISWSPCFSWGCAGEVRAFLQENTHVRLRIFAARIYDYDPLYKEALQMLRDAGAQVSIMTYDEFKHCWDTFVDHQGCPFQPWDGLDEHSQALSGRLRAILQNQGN
UCH37 DUB inh = inhibitors of human deubiquitinating enzyme UCH37. Q9Y5K5. purified proteasome/UCH37, Ub-AMC cleavage fluorescence. inhibition, % (test concentration not listed). hit rate 0.33% among 330,000. AID 588478;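 active = mean inhibition over replicate wells above about 20%, limit read from the data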;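 also: 0% = compound-free wells with enzyme and 100% = wells lacking proteasome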
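Reagent: Ub-AMC substrate; assay system: Proteasome-associated human UCH37 deubiquitinase; controls: no-proteasome and no-compound wells; read-out: % inhibition of Ub-AMC cleavage fluorescence; timing: 30 min preincubation with enzyme, 25 min cleavage at room temperature; signal: AMC fluorescence from Ub-AMC cleavage, excitation 355 nm, emission 460 nm; buffer or medium: Tris-HCl pH 7.4 plus ovalbumin, ATP-MgCl2, DTT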
A3G deaminase = APOBEC3G (human) deaminase inhibition. Q9HC16. recombinant A3G, ssDNA deamination FAM/TAMRA fluorescence. inhibition, % at 20 µM. hit rate 0.28% among 330,000. AID 493012;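 active = inhibition of at least 40% at 20 µM, with no more than 30% in the related APOBEC3A deaminase screen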;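 also: plate controls were DMSO wells with A3G for no effect and wells lacking A3G enzyme for full effect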
JMJD2C inh = human JMJD2C demethylase inhibition; Q9H3R0; GST-JMJD2C(1-420) H3K9me3 demethylation, DELFIA europium; inhibition, % at 2.35 µM; hit rate 0.069% among 330,000;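 active = more than half of a compound's replicate wells show inhibition beyond 50%, single wells judged on their own value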;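 also: signal counts dimethyl H3K9 product captured on neutravidin plate; 0% = median of DMSO wells and 100% = 0.3 times that DMSO median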
Target sequence (Q9H3R0 1-420 limits assumed): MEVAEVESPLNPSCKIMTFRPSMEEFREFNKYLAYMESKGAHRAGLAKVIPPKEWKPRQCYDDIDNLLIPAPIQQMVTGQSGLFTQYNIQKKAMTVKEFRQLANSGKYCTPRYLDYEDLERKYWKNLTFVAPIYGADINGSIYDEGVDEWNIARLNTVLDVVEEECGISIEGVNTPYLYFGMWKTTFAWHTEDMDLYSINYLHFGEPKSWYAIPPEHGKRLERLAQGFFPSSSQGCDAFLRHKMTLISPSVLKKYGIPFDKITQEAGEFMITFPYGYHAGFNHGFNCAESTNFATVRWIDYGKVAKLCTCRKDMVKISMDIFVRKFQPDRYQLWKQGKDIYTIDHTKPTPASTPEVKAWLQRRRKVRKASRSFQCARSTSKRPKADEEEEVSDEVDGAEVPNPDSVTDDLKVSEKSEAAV
APOBEC3G confirm = APOBEC3G (human) deaminase inhibition, confirmed; inhibition, % at 20 µM; hit rate 72% among 890; shares compounds with A3G deaminase; recombinant A3G ssDNA deaminase, UDG/FAM-TAMRA fluorescence;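 active = inhibition reaching a set limit in any replicate at 20 µM, the limit being 80% of the first screen's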
UDG ctr A3G = inhibits E. coli UDG, flagging false APOBEC3G inhibitors | shares compounds with A3G deaminase | UDG counterscreen, FAM/TAMRA oligo fluorescence | inhibition, % at 20 µM | 710 tested, under 10 active | AID 504715;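 active = compounds giving 40% or more inhibition at 20 µM in any one of the three replicates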;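 also: plate controls were DMSO wells with UDG and oligo for no effect and DMSO wells lacking both for full effect; inhibitors lower the FAM signal released by uracil excision and alkaline cleavage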
The depositor's hits bear a star; / = not tested or not shown; ! = not confirmed by another sample.

SMILES	A3A deaminase	UCH37 DUB inh	A3G deaminase	JMJD2C inh	APOBEC3G confirm	UDG ctr A3G
COc1ccc(OC)c(C2CC(=O)N3CN(c4ccccc4)CSC3=C2C#N)c1 (stereo not given)	2.1	3.6	45.6*	27.5	56.3*	-3.9
O=[N+]([O-])c1ccccc1/C=N/n1c(-c2cccnc2)n[nH]c1=S	-4.2	/	69.4*	-6.0	80.5*	-0.7
CC(=O)N1CCC2(CC1)CC(=NNC(=S)Nc1ccccc1F)c1cc(O)ccc1O2	/	-54.1	/	/	/	/
CCOC(=O)c1cc(-c2ccc(OC)cc2)nn1-c1ccccc1C(=O)O	27.3	-2.0	63.2*	12.7	41.3*	-3.4
S=c1[nH]nc(-c2cc(-c3ccco3)[nH]n2)n1-c1ccccc1Cl	40.7	2.4	78.1	5.5	/	/
COc1cc(C(C)=NNC(=O)CSc2nncn2C)ccc1OCc1ccccc1Cl	/	2.3	/	/	/	/
CCOC(=O)c1cc(C#N)c(SCC(=O)c2cc(C#N)c(SC)nc2C)[nH]c1=O	2.2	-14.2	43.3*	6.5	16.5*	-3.9
S=c1[nH]nc(-c2cccnc2)n1/N=C/c1ccccc1	-3.2	/	43.7*	5.3	80.5*	-2.9
O=S(=O)(/N=S1/CC=CCN1S(=O)(=O)c1ccccc1)c1ccccc1 (stereo not given)	-6.8	/	62.3*	4.4	74.6*	-2.7
N#Cc1ccc(N=c2ssnc2Cl)cc1	-2.1	6.2	73.1*	57.7*!	91.5*	-3.2
CC(Cn1cnc([N+](=O)[O-])n1)=NNC(=O)c1ccc(Br)cc1	/	0.5	/	/	/	/
Fc1ccccc1-n1[nH]nnc1=S	1.5	3.0	51.8*	8.0	15.0*	-2.7
COc1ccc(N=c2ssnc2Cl)cc1	4.7	6.4	69.7*	48.8	78.5*	2.6
COc1ccc(-c2cc(C(=O)NN)n(-c3ccccc3)n2)cc1	4.8	3.9	-0.4	0.8	/	/
CC(C)n1cc(C=NNc2ccc(C(=O)O)cc2)c2ccccc21	/	-29.5	/	/	/	/
CCOC(=O)c1ccc(N=c2ssnc2Cl)cc1	4.7	-0.9	65.6*	37.9	78.6*	0.2
COc1cc(N=c2ssnc2Cl)cc(OC)c1OC	-0.2	5.3	72.2*	-12.5	92.9*	0.3
COc1ccc(C2=CSC(N=Cc3ccc(F)cc3)=NN2)cc1	/	-1.8	/	/	/	/
Cc1cc(C)nc(SCc2ccc(Cl)cc2)n1	0.0	2.4	0.8	1.5	/	/
NC(=O)c1c(NC(=O)C2CCCO2)sc2c1CCCC2 (stereo not given)	5.2	0.8	40.2*	2.7	25.9	/
CC(CC(=O)Nc1ccc(C)c(Cl)c1)=NNC(=O)c1ccccn1	/	0.6	/	/	/	/
S=c1[nH]nc(-c2cccnc2)n1/N=C/C=C/c1ccccc1	-5.1	/	41.7*	-7.2	75.4*	-2.1
CCOc1ccc(N2C(=O)CC(Sc3n[nH]c(-c4ccccc4)n3)C2=O)cc1 (stereo not given)	-2.7	0.0	46.1*	-7.3	46.5*	0.9
CCOC(=O)c1ccc(NC(=O)CC2Sc3ncnn3C2=O)cc1 (stereo not given)	-2.8	-2.4	41.8*	3.1	50.1*	1.2
CC(/C=C/c1cccc([N+](=O)[O-])c1)=NNC(=O)c1ccncc1	/	9.6	/	/	/	/
SMILES	A3A deaminase	UCH37 DUB inh	A3G deaminase	JMJD2C inh	APOBEC3G confirm	UDG ctr A3G
Fc1cccc(Cl)c1/C=N/n1c(-c2cccnc2)n[nH]c1=S	-3.2	/	46.1*	6.4	75.8*	-4.7
CCOC(=O)c1ccc(-n2c(=S)sc3c(=O)[nH]c(C)nc32)cc1	5.5	8.8	55.7*	-1.2	40.1*	1.6
C=CC[C@H](CC(=O)NCCO)C(=O)N[C@@H](COC(=O)[C@@H](CC=C)CC(=O)OC(C)(C)C)Cc1c[nH]c2ccccc12	-5.9	-1.4	-11.3	-1.5	/	/
COc1ccc(N2C(=O)CC(Sc3n[nH]c(-c4ccccc4)n3)C2=O)cc1 (stereo not given)	-3.4	2.1	52.8*	5.9	62.1*	-2.3
COC(=O)c1ccc(C=NNc2nc3ccccc3[nH]2)cc1	/	5.3	/	/	/	/
S=c1[nH]nc(-c2cccnc2)n1N=C/C=C/c1ccccc1	/	6.6	/	/	/	/
Cc1ccc(C=NN2CCN(C3c4ccccc4-c4ccccc43)CC2)s1	/	0.0	/	/	/	/
CCN1CCN(C(=S)c2ccc(Cl)cc2)CC1	-0.8	4.7	68.4*	19.3	75.2*	-2.5
CC(C)(C)C(=O)ON=C1C(=O)N(c2ccccc2)c2ccccc21	/	1.4	/	/	/	/
CCOc1ccc(-c2n[nH]c(C)c2Oc2ccccc2OC)c(O)c1	-5.3	3.3	-6.2	-25.5	/	/
Fc1cccc(F)c1C=NN1CCOCC1	/	-1.7	/	/	/	/
S=c1[nH]nc(-c2cccnc2)n1/N=C/c1cccs1	-9.6	/	40.6*	3.4	80.8*	-5.2
O=C(Nc1nc(-c2nc3ccccc3s2)cs1)C1CC1	0.1	2.3	42.5*	1.6	-0.7	/
O=[N+]([O-])c1ccccc1C=Nn1c(-c2cccnc2)n[nH]c1=S	/	5.3	/	/	/	/
CC(C)(C)c1ccc(C=NNC(=O)Cc2c[nH]c3ccccc23)cc1	/	1.3	/	/	/	/
CCCCC#Cc1ccccc1CC(=O)Nc1ccccc1	5.6	-0.3	-6.4	7.2	/	/
Cc1nc2c(C)cccc2cc1C(=O)NN=Cc1ccc(N(C)C)cc1	/	4.5	/	/	/	/
COc1ccc(C2CC(=O)N3CN(c4ccc(C)c(Cl)c4)CSC3=C2C#N)cc1 (stereo not given)	4.5	1.5	51.8*	7.2	52.3*	/
Cc1ccccc1C=NNc1ccc(Cl)nn1	/	-6.0	/	/	/	/
O=[N+]([O-])c1cc2c(cc1/C=N/n1c(-c3ccccc3)n[nH]c1=S)OCO2	-2.9	/	54.8*	0.3	83.5*	-3.3
COc1cc(OC)c(C2CC(=O)N3CN(c4ccccc4C)CSC3=C2C#N)cc1OC (stereo not given)	0.5	/	44.1*	-11.3	28.7	/
